Measured values: ChEMBL document CHEMBL4689842, “EUbOPEN Chemogenomics Library wave 1” (2021)
Values joined by “and” are separate entries in the source; they are usually repeats but may differ in a detail not shown here. Equal values may be shown once.

Tested on: HEK-293T
Test: Multiplex assay against HEK293T;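 as to Population Tubulin-Different-Phenotype (%): share of the cells with healthy nuclei that show this phenotype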
Assay type: toxicity, cell-based
Conditions: human
How it was run: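 Live cells were stained at seeding with Hoechst33342, BioTracker Green Microtubule Cytoskeleton Dye, MitoTracker Red and Annexin V Alexa Fluor 680. Following compound addition, they were imaged on a CQ1 microscope at 37°C and 5% CO2 and gated by CellPathfinder machine learning into Hoechst high-intensity objects or normal cells, with normal cells split into healthy, pyknosed or fragmented nuclei and pyknosed cells into mitotic or apoptotic. Tubulin, mitochondrial-mass and membrane-permeability phenotypes are per cents of healthy-nucleus cells.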

[1] = 12 h, 1 µM, compound concentration 1 uM, replicate 1
[2] = 12 h, 1 µM, compound concentration 1 uM, replicate 2
[3] = 12 h, 10 µM, compound concentration 10 uM, replicate 1
[4] = 12 h, 10 µM, compound concentration 10 uM, replicate 2
[5] = 24 h, 1 µM, compound concentration 1 uM, replicate 1
[6] = 24 h, 1 µM, compound concentration 1 uM, replicate 2
[7] = 24 h, 10 µM, compound concentration 10 uM, replicate 1
[8] = 24 h, 10 µM, compound concentration 10 uM, replicate 2
[9] = 48 h, 10 µM, compound concentration 10 uM, replicate 1
[10] = 48 h, 10 µM, compound concentration 10 uM, replicate 2

## C[C@@]1(C(=O)Nc2ccc(F)nc2)CCCN1c1nc(Nc2cc(C3CC3)n[nH]2)c2cccn2n1 [BMS-754807]
[1]
  Population Apoptotic (%): 24%
  Population Fragmented Nuclei (%): 19%
  Population Healthy Nuclei (%): 38%
  Population Hoechst High Intensity Objects (%): 25%
  Population Membrane Permeable-Phenotype (%): 7%
  Population Mitochondria Different-Phenotype (%): 32%
  Population Mitotic Cells (%): 75%
  Population Normal (%): 74%
  Population Pyknosed Nuclei (%): 42%
  Population Tubulin-Different-Phenotype (%): 68%
  Total Cell Count: 622
[2]
  Population Apoptotic (%): 20%
  Population Fragmented Nuclei (%): 3%
  Population Healthy Nuclei (%): 72%
  Population Hoechst High Intensity Objects (%): 12%
  Population Mitochondria Different-Phenotype (%): 57%
  Population Mitotic Cells (%): 80%
  Population Normal (%): 87%
  Population Pyknosed Nuclei (%): 23%
  Population Tubulin-Different-Phenotype (%): 92%
  Total Cell Count: 768
[3]
  Population Fragmented Nuclei (%): 13% and 14%
  Population Hoechst High Intensity Objects (%): 17% and 19%
  Population Membrane Permeable-Phenotype (%): 9% and 4%
  Population Normal (%): 82% and 80%
  Population Pyknosed Nuclei (%): 71% and 26%
  Total Cell Count: 259 and 598
[4]
  Population Fragmented Nuclei (%): 7% and 3%
  Population Hoechst High Intensity Objects (%): 9% and 6%
  Population Membrane Permeable-Phenotype (%): 10% and 3%
  Population Mitotic Cells (%): 51%
  Population Normal (%): 90% and 93%
  Population Tubulin-Different-Phenotype (%): 94% and 44%
[5]
  Population Apoptotic (%): 25%
  Population Fragmented Nuclei (%): 18%
  Population Healthy Nuclei (%): 56%
  Population Hoechst High Intensity Objects (%): 20%
  Population Membrane Permeable-Phenotype (%): 8%
  Population Mitochondria Different-Phenotype (%): 32%
  Population Mitotic Cells (%): 74%
  Population Normal (%): 79%
  Population Pyknosed Nuclei (%): 25%
  Population Tubulin-Different-Phenotype (%): 79%
  Total Cell Count: 652
[6]
  Population Apoptotic (%): 17%
  Population Fragmented Nuclei (%): 3%
  Population Healthy Nuclei (%): 82%
  Population Hoechst High Intensity Objects (%): 9%
  Population Membrane Permeable-Phenotype (%): 10%
  Population Mitochondria Different-Phenotype (%): 44%
  Population Mitotic Cells (%): 82%
  Population Normal (%): 90%
  Population Pyknosed Nuclei (%): 13%
  Population Tubulin-Different-Phenotype (%): 95%
  Total Cell Count: 865
[7]
  Population Apoptotic (%): 70% and 26%
  Population Fragmented Nuclei (%): 17% and 14%
  Population Hoechst High Intensity Objects (%): 14% and 19%
  Population Membrane Permeable-Phenotype (%): 2% and 5%
  Population Mitotic Cells (%): 29% and 73%
  Population Normal (%): 85% and 80%
  Population Tubulin-Different-Phenotype (%): 94% and 44%
  Total Cell Count: 284 and 562
[8]
  Population Fragmented Nuclei (%): 6% and 8%
  Population Hoechst High Intensity Objects (%): 10% and 8%
  Population Membrane Permeable-Phenotype (%): 10% and 4%
  Population Mitotic Cells (%): 30% and 81%
  Population Normal (%): 89% and 91%
  Population Tubulin-Different-Phenotype (%): 95% and 56%
[9]
  Population Apoptotic (%): 65%
  Population Fragmented Nuclei (%): 17%
  Population Healthy Nuclei (%): 7%
  Population Hoechst High Intensity Objects (%): 15%
  Population Membrane Permeable-Phenotype (%): 15%
  Population Mitochondria Different-Phenotype (%): 94%
  Population Mitotic Cells (%): 34%
  Population Normal (%): 84%
  Population Pyknosed Nuclei (%): 74%
  Population Tubulin-Different-Phenotype (%): 94%
  Total Cell Count: 290
[10]
  Population Apoptotic (%): 78%
  Population Fragmented Nuclei (%): 4%
  Population Healthy Nuclei (%): 57%
  Population Hoechst High Intensity Objects (%): 7%
  Population Membrane Permeable-Phenotype (%): 3%
  Population Mitochondria Different-Phenotype (%): 85%
  Population Mitotic Cells (%): 21%
  Population Normal (%): 92%
  Population Pyknosed Nuclei (%): 37%
  Population Tubulin-Different-Phenotype (%): 96%
  Total Cell Count: 199
